ChEMBL document CHEMBL1157729, “Structure-activity relationship and mechanism of action studies of manzamine analogues for the control of neuroinflammation and cerebral infections” (J Med Chem, 2010)
≈ marks a conversion by molar mass, not a printed value. Calls of active or inactive are those of the source. No cut-off for these calls is given here.

Key:
[1] = system: Plasmodium yoelii; assay: Antiplasmodial activity against Plasmodium yoelii infected in perorally dosed mice (Mus musculus); format: functional; conditions: po
[2] = system: Vero; assay: Cytotoxicity against african green monkey Vero cells after 48 hrs by neutral red assay; format: cell-based; conditions: chlorocebus sabaeus
Outline: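 Vero cells seeded at 25,000/well and grown 24 h, then exposed to serially diluted samples for 48 h. Viable cells measured by neutral red assay, with doxorubicin as positive control. IC50 taken from dose-response curves.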

[3] = system: Plasmodium falciparum; assay: Antiplasmodial activity against chloroquine-sensitive Plasmodium falciparum D6 after 72 hrs by LDH assay; format: functional, organism-based; conditions: Plasmodium falciparum, D6, 72 h; read-out: IC50
[4] = system: Candida albicans; assay: Antifungal activity against Candida albicans ATCC 90028; format: functional, organism-based
Outline: (§1)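 Broth microdilution per modified CLSI method; samples serially diluted in 20% DMSO/saline, tested in duplicate; inocula set by OD630 of suspensions in incubation broth; growth read at 630 nm before and after incubation; amphotericin B drug control.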

[5] = system: Vero; assay: Cytotoxicity against african green monkey Vero cells up to 4.6 ug/mL after 48 hrs by neutral red assay; format: cell-based; conditions: chlorocebus sabaeus
Outline: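 Vero cells were seeded at 25,000 cells/well and incubated for 24 h, then exposed to serially diluted samples for 48 h. Viable cells were counted by Neutral Red assay, with doxorubicin as positive control. IC50 was taken from dose-response curves.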

[6] = Antineuroinflammatory activity in LPS-stimulated rat neonatal microglia assessed as drug level causing 50% PMA-induced LDH release preincubated 15 mins prior to PMA challenge measured after 70 mins; format: functional
Outline: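 Neonatal rat microglia (2 × 10^5/well) primed with E. coli LPS 0.3 ng/mL for 17 h at 35.9 °C, washed with HBSS, given compound (0.01–10 μM) or DMSO 15 min, then PMA 1 μM; LDH read spectrophotometrically after 70 min; LDH50 relative to Triton X-100 (0.1%) release; duplicates.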

[7] = system: Mycobacterium tuberculosis; assay: Antimycobacterial activity against Mycobacterium tuberculosis H37Rv; format: functional, organism-based
[8] = system: Cryptococcus neoformans; assay: Antifungal activity against Cryptococcus neoformans ATCC 90113; format: functional, organism-based; outline: as §1
[9] = (§2) Antineuroinflammatory activity in LPS-stimulated rat neonatal microglia assessed as inhibition of PMA-induced superoxide anion production preincubated 15 mins prior to PMA challenge measured after 70 mins; format: functional, cell-based
[10] = system: Plasmodium falciparum; assay: Antiplasmodial activity against chloroquine-resistant Plasmodium falciparum W2 after 72 hrs by LDH assay; format: functional, organism-based; conditions: Plasmodium falciparum, W2, 72 h; read-out: IC50
[11] = system: Mycobacterium intracellulare; assay: Antimycobacterial activity against Mycobacterium intracellular ATCC 23068; format: functional, organism-based
Outline: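 Modified Franzblau method; samples serially diluted in 20% DMSO/saline, tested in duplicate; inoculum set by OD630; fluorescence read at 544ex/590em before and after incubation; ciprofloxacin drug control.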

[12] = (§3) Antineuroinflammatory activity in LPS-stimulated rat neonatal microglia assessed as inhibition of PMA-induced TXB2 production preincubated 15 mins prior to PMA challenge measured after 70 mins; format: functional, cell-based
[13] = system: Microglia; assay: as §2; format: functional, cell-based
[14] = system: Microglia; assay: as §3; format: functional, cell-based

SMILES | ED50 [1] | ED90 [1] | IC50 [2] | IC50 [3] | IC50 [4] | Activity [5] | Activity [6] | MIC [7] | IC50 [8] | IC50 [9] | IC50 [10] | IC50 [11] | IC50 [12] | Activity [13] | Activity [14]
C[C@H]1[C@H](OC(=O)CCC(=O)[O-])O[C@@H]2O[C@@]3(C)CC[C@H]4[C@H](C)CC[C@@H]1[C@@]24OO3.[Na+] [SODIUM ARESUNATE] | 4.1 mg/kg | 17 mg/kg |  |  |  |  |  |  |  |  |  |  |  |  | 
CC(=O)Oc1cccc2c1[nH]c1c(C3=C[C@@]4(O)CC/C=C\CCCCN5CC[C@@H]3[C@]3(C[C@@H]6/C=C\CCCCN6[C@H]34)C5)nccc12 [8-ACETOXYMANZAMINE A] |  |  | 670 µg/mL (≈ 1100 µM) | 0.029 µg/mL (≈ 0.0478 µM) |  |  |  |  |  |  |  |  |  |  | 
Cn1c2ccccc2c2ccnc(C3=C[C@@]4(O)CC/C=C\CCCCN5CC[C@@H]3[C@]3(C[C@@H]6/C=C\CCCCN6[C@H]34)C5)c21 [9-N-METHYLMANZAMINE A] |  |  |  | 1.9 µg/mL (≈ 3.38 µM) | > 20 µg/mL | Non-toxic | >10 µM | > 64 µg/mL | > 20 µg/mL | > 10 µM | 1 µg/mL (≈ 1.78 µM) | > 20 µg/mL | > 10 µM |  | 
O[C@]12C=C(c3nccc4c3[nH]c3ccccc34)[C@@H]3CCN(CCCCCCCC1)C[C@@]31C[C@@H]3CCCCCCN3[C@H]12 [TETRAHYDROMANZAMINE A] |  |  |  |  | 7.5 µg/mL (≈ 13.6 µM) |  | >10 µM | 50 µg/mL (≈ 90.4 µM) | 0.9 µg/mL (≈ 1.63 µM) | > 10 µM | 1.5 µg/mL (≈ 2.71 µM) | 0.45 µg/mL (≈ 0.814 µM) | > 10 µM | inactive | inactive
CCn1c2ccccc2c2ccnc(C3=C[C@@]4(O)CC/C=C\CCCCN5CC[C@@H]3[C@]3(C[C@@H]6/C=C\CCCCN6[C@H]34)C5)c21 [9-N-ETHYLMANZAMINE A] |  |  | 1.5 µg/mL (≈ 2.6 µM) | 0.14 µg/mL (≈ 0.243 µM) | 20 µg/mL (≈ 34.7 µM) |  | >10 µM | > 128 µg/mL | 10 µg/mL (≈ 17.3 µM) | 9.7 µM | 0.47 µg/mL (≈ 0.815 µM) | 0.5 µg/mL (≈ 0.867 µM) | > 10 µM |  | 
O=[N+]([O-])c1ccc2[nH]c3c(C4=C[C@@]5(O)CC/C=C\CCCCN6CC[C@@H]4[C@]4(C[C@@H]7/C=C\CCCCN7[C@H]45)C6)nccc3c2c1 [6-NITROMANZAMINE A] |  |  | 270 µg/mL (≈ 455 µM) | 0.018 µg/mL (≈ 0.0303 µM) | > 20 µg/mL |  |  | 1.6 µg/mL (≈ 2.69 µM) | 2.5 µg/mL (≈ 4.21 µM) |  | 0.028 µg/mL (≈ 0.0472 µM) | 0.15 µg/mL (≈ 0.253 µM) |  |  | 
Oc1cccc2c1[nH]c1c(C3=C[C@@]4(O)CCCCCCCCN5CC[C@@H]3[C@]3(C[C@@H]6CCCCCCN6[C@H]34)C5)nccc12 [15,16,32,33-TETRAHYDRO-8-HYDROXYMANZAMINE A] |  |  |  | 0.09 µg/mL (≈ 0.158 µM) | 6 µg/mL (≈ 10.5 µM) |  | >10 µM | 24 µg/mL (≈ 42.2 µM) | 1.5 µg/mL (≈ 2.64 µM) | > 10 µM | 0.62 µg/mL (≈ 1.09 µM) | 0.1 µg/mL (≈ 0.176 µM) | 1.97 µM | inactive | inactive
CC(C)CCn1c2ccccc2c2ccnc(C3=C[C@@]4(O)CC/C=C\CCCCN5CC[C@@H]3[C@]3(C[C@@H]6/C=C\CCCCN6[C@H]34)C5)c21 [9-N-ISOPENTYLMANZAMINE A] |  |  |  | 2.3 µg/mL (≈ 3.72 µM) | > 20 µg/mL | Non-toxic | >10 µM | 128 µg/mL (≈ 207 µM) | > 20 µg/mL | 3.2 µM | 3.8 µg/mL (≈ 6.14 µM) | 6.5 µg/mL (≈ 10.5 µM) | 3.2 µM |  | 
CCCCn1c2ccccc2c2ccnc(C3=C[C@@]4(O)CC/C=C\CCCCN5CC[C@@H]3[C@]3(C[C@@H]6/C=C\CCCCN6[C@H]34)C5)c21 [9-N-BUTYLMANZAMINE A] |  |  | 2 µg/mL (≈ 3.31 µM) | 0.33 µg/mL (≈ 0.546 µM) | > 20 µg/mL |  | >10 µM | 128 µg/mL (≈ 212 µM) | > 20 µg/mL | 0.12 µM | 1.3 µg/mL (≈ 2.15 µM) | > 20 µg/mL | 0.4 µM |  | 
CN1CCc2c([nH]c3ccccc23)C1C1=C[C@@]2(O)CC/C=C\CCCCN3CC[C@@H]1[C@]1(C[C@@H]4/C=C\CCCCN4[C@H]12)C3 (some centres not stated) |  |  |  | 0.31 µg/mL (≈ 0.547 µM) | > 20 µg/mL | Non-toxic | 8 µM | > 64 µg/mL | 6 µg/mL (≈ 10.6 µM) | > 10 µM | 0.44 µg/mL (≈ 0.776 µM) | 0.7 µg/mL (≈ 1.23 µM) | 12.2 µM |  | 
CCCn1c2ccccc2c2ccnc(C3=C[C@@]4(O)CC/C=C\CCCCN5CC[C@@H]3[C@]3(C[C@@H]6/C=C\CCCCN6[C@H]34)C5)c21 [9-N-PROPYLMANZAMINE A] |  |  | 3.7 µg/mL (≈ 6.26 µM) | 0.69 µg/mL (≈ 1.17 µM) | > 20 µg/mL |  | >10 µM | 37 µg/mL (≈ 62.6 µM) | > 20 µg/mL | 3 µM | 0.74 µg/mL (≈ 1.25 µM) | 2 µg/mL (≈ 3.38 µM) | > 10 µM |  | 
CC(C)(C)Cn1c2ccccc2c2ccnc(C3=C[C@@]4(O)CC/C=C\CCCCN5CC[C@@H]3[C@]3(C[C@@H]6/C=C\CCCCN6[C@H]34)C5)c21 [9-N-NEOPENTYLMANZAMINE A] |  |  | 0.7 µg/mL (≈ 1.13 µM) | 2.4 µg/mL (≈ 3.88 µM) | 7 µg/mL (≈ 11.3 µM) |  | >10 µM | 4 µg/mL (≈ 6.46 µM) | 4 µg/mL (≈ 6.46 µM) | 0.07 µM | 2.8 µg/mL (≈ 4.52 µM) | 0.5 µg/mL (≈ 0.808 µM) | 0.07 µM |  | 
COc1ccc2[nH]c3c(c2c1)CCNC3C1=C[C@@]2(O)CC/C=C\CCCCN3CC[C@@H]1[C@]1(C[C@@H]4/C=C\CCCCN4[C@H]12)C3 (some centres not stated) |  |  | 0.2 µg/mL (≈ 0.343 µM) | 0.057 µg/mL (≈ 0.0978 µM) | > 20 µg/mL |  | 3 µM | > 64 µg/mL | 2 µg/mL (≈ 3.43 µM) | 2.2 µM | 0.064 µg/mL (≈ 0.11 µM) | 0.2 µg/mL (≈ 0.343 µM) | 1.65 µM |  | 
COc1ccc2[nH]c3c(C4=C[C@@]5(O)CC/C=C\CCCCN6CC[C@@H]4[C@]4(C[C@@H]7/C=C\CCCCN7[C@H]45)C6)nccc3c2c1 [6-METHOXYMANZAMINE A] |  |  | 0.5 µg/mL (≈ 0.864 µM) | 0.028 µg/mL (≈ 0.0484 µM) | 5 µg/mL (≈ 8.64 µM) |  | >10 µM | > 64 µg/mL | 3 µg/mL (≈ 5.18 µM) | 0.1 µM | 0.058 µg/mL (≈ 0.1 µM) | 0.8 µg/mL (≈ 1.38 µM) | 0.11 µM |  | 
